“Also recorded” adds a separate entry of the source. Like-named read-outs stand apart in the source and are kept apart here.
Tests used:
TNFR1 [1] = biological target: T1, TNFR1 (Homo sapiens, UniProt P19438); assay: SPR-based binding assay, immobilized TNFR1; conditions: read-out: Kd for TNFR1, 4 to 256 μM, steady-state affinity model
T1 sequence (P19438 30-455): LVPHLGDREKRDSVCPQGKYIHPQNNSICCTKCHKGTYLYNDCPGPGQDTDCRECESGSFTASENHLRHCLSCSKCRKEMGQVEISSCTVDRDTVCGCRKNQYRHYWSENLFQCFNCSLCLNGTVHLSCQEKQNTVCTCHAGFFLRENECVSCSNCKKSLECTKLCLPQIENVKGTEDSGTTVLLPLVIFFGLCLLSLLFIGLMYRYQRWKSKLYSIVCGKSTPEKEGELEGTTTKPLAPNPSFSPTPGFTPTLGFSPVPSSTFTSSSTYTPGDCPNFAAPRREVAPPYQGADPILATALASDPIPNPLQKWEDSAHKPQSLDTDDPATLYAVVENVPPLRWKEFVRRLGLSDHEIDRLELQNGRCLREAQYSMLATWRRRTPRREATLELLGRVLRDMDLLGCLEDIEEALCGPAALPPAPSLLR
How it was run: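 Human TNFR1 in 10 mM sodium acetate, pH 5.5, amine-coupled to a CM5 chip. Single-concentration screen at 50 μM in PBS with 5% DMSO, 120 s injection at 30 μL/min. For affinity, 4–256 μM in the same buffer was passed over reference and active channels at 30 μL/min, with 120 s association and 120 s dissociation. Kd from a steady-state affinity fit.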

L929 cells = assay: TNF-α-induced L929 cytotoxicity; assay type: cell-based; conditions: 25–200 μM, 10 ng/mL TNF-α and 1 μg/mL actinomycin D, 18 h
How it was run: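 L929 cells seeded at 2.0 × 10⁴ cells/well and cultured overnight. Test compound (25–200 μM) was premixed with 10 ng/mL TNF-α plus 1 μg/mL actinomycin D, then added for 18 h. Viability was read by microscopy and CCK-8 (OD 450 nm). %I = (OD AMD+TNF+compound − OD AMD+TNF)/(OD AMD − OD AMD+TNF) × 100. Three independent experiments in triplicate, mean ± SEM.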

TNF-α [2] = biological target: TNF-α (Homo sapiens, UniProt P01375); assay: SPR-based binding assay, immobilized TNF-α; conditions: read-out: Kd (μM) TNF-α, 2–128 μM, PBS with 5% DMSO
Sequence of TNF-α (Homo sapiens, UniProt P01375) (P01375 77-233 limits assumed): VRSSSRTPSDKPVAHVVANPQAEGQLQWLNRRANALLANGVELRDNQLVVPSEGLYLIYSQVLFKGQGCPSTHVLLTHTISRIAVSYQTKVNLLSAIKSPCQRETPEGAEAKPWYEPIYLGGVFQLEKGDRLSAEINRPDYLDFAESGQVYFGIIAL
How it was run: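 Human TNF-α at 50 μg/mL in 10 mM sodium acetate, pH 5.0, amine-coupled to a CM5 chip. Hits were screened at 50 μM in PBS running buffer with 5% DMSO. A 2–128 μM concentration series was injected for 120 s, with 120 s dissociation. Kd came from fitting the sensorgrams in evaluation software. Representative of three independent experiments.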

TNF-α [3] = conditions: read-out: Kd TNF-α; cited from earlier work
TNFR1 [4] = conditions: cited from earlier work

| Compound | Kd (TNF-α [2]) | Inhibition of TNF-α-mediated cytotoxicity on L929 cells (in words) (L929 cells) | also measured |
| --- | --- | --- | --- |
| O=C(NCc1ccc2c(c1)OCO2)C1CCCN(c2ncnc3nc[nH]c23)C1 (centres unmarked) [Compound R1] | – | dose-dependent inhibition; also recorded: activities similar to that of C87 | Kd (TNFR1 [1]): 16 µM |
| Cc1cc2occ(CN(C)CCN(C)Cc3cn(-c4cccc(C(F)(F)F)c4)c4ccccc34)c(=O)c2cc1C [SPD-304] | – | – | Kd (TNF-α [3]): 5.36 µM |
| TNF-α | – | – | Kd (TNFR1 [4]; read-out: Kd for binding of TNF-α to TNFR1): 0.00176 µM |
| physcion-8-O-β-D-monoglucoside [reference compound] | – | – | Kd (TNFR1 [4]; read-out: Kd TNFR1): 0.376 µM |

The next lines start with results.

| Kd (TNF-α [2]) | Compound | Inhibition of TNF-α-mediated cytotoxicity on L929 cells (in words) (L929 cells) | also measured |
| --- | --- | --- | --- |
| 11 µM | O=c1c(N=Nc2nc3ccccc3s2)c(-c2ccccc2)[nH]n1-c1ccc([N+](=O)[O-])cc1 [Compound T1] | dose-dependent inhibition; also recorded: activities similar to that of C87 | – |
| 58 µM | O=C1Nc2c(S(=O)(=O)Nc3ccccc3)cc(S(=O)(=O)Nc3ccccc3)c3cccc1c23 [Compound T2] | no activity | – |
| 113 µM | O=C(O)CCC(=O)Nc1sc2c(c1C(=O)Nc1cccc3ccccc13)CCCC2 [Compound T4] | no activity | – |

From publication PMC6732210 (Journal of chemical information and modeling, 2017)
